MrgX1 ag: human MrgX1 receptor agonism, primary screen; MrgX1-HEK293 cells, Fluo-4 calcium fluorescence, agonist mode; hits give high values; Q96LB2; 310,000 compounds, 0.44% hits; B-score at 10 µM;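 active means calcium response B-score plate-corrected fluorescence ratio at least 3 library SD, with starting fluorescence B-score inside 5 SD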
Target sequence (Q96LB2 whole entry, looked up): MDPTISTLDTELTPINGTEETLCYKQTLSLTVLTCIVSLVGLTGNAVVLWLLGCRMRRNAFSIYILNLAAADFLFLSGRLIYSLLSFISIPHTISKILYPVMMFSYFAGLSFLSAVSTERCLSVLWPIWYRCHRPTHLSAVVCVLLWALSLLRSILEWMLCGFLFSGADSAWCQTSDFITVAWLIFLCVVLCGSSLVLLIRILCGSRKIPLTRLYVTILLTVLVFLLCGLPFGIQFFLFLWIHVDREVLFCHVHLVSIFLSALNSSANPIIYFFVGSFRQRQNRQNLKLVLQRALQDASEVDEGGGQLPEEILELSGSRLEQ
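Material – MrgX1-expressing HEK293 cells · Input – 15,000 cells seeded per well · Dosing – compound as first of three additions · Times – overnight seeding, then 1 h dark dye loading · Measured by – kinetic Fluo-4 NW fluorescence of intracellular calcium · Read-out – B-scored fluorescence response ratio · Benchmarks – positive and negative control wells on each plate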
RGS4 inh: inhibitors of human RGS4. HEK293 M3R/RGS4 inducible, Fluo-4 calcium flux; hits give high values; triggered by carbachol at its EC20. 310,000 compounds, 0.45% hits. B-score at 10 µM. AID 463165;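 active means B-score, a plate-corrected calcium signal, over three deviations above library mean, with baseline fluorescence within five deviations of library mean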;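 further: RGS4 expression induced by doxycycline in cells with stable M3 receptor; B-score is computed from the integrated fluorescence ratio over baseline after carbachol; higher B-score means a larger calcium signal and so more RGS4 inhibition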
Target sequence (P49798 whole entry, looked up): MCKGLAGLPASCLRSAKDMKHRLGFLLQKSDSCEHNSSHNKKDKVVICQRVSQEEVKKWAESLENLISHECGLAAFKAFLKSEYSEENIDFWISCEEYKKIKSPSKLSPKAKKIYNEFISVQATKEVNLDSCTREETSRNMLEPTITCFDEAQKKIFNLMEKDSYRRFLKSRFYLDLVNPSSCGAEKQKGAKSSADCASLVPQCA
RGS4 pot: potentiators or activators of RGS4; HEK293 M3R/inducible RGS4, carbachol calcium flux Fluo4; hits give low values; B-score at 10 µM; 310,000 compounds, 0.92% hits; AID 463111;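 active means B-score of the integrated calcium signal more than 4 SD below the library mean, with starting fluorescence not abnormally high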;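 further: negative B-score means reduced calcium response which marks RGS4 activation or potentiation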
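Also added: carbachol at ECmax as muscarinic agonist stimulus; Assay system: HEK293 cells with stable M3R and inducible RGS4; Timing: overnight RGS4 induction, 30 min dye load 37 °C, 20 min compound RT; Measured by: Fluo4-AM (2 µM) calcium-flux fluorescence, kinetic read.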
PHOSPHO1 block: blocks human PHOSPHO1 phosphatase activity; recombinant PHOSPHO1, absorbance phosphatase assay; inhibition, % at 13.3 µM; 290,000 compounds, 1.1% hits; AID 1565; in the data active means inhibition above about 60%
MrgX1 allo act: allosterically activates human MrgX1 receptor signaling. B-score at 10 µM. MrgX1-HEK293, Fluo-4 calcium flux, FDSS; hits give high values. 310,000 compounds, 0.63% hits. AID 588675;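 active means plate-corrected calcium response at least 3 library SD above typical, normal starting fluorescence, not activating the receptor alone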;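 further: compound read alongside a low EC10 to EC30 dose of BAM8-22 agonist; peak minus trough fluorescence over baseline measured at the second addition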
MrgX1 antagonist: antagonists of human MrgX1 receptor. Q96LB2. AID 588676. B-score at 10 µM. MRGX1-HEK293 calcium flux, Fluo-4, BAM8-22 antagonism; hits give low values. 310,000 compounds, 1.3% hits;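 active means calcium-response B-score plate-corrected more than 3 library SD below zero, starting fluorescence within 5 deviations, no agonist response on first addition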;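 further: peak minus trough fluorescence over baseline after final BAM8-22 challenge near maximal dose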
MrgX1 ag reconf: human MrgX1 agonism, re-confirmation screen; 600 compounds, 78% hits; shares compounds with MrgX1 ag; MrgX1-HEK293, Fluo-4 calcium fluorescence, FDSS; activation, % at 10 µM;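 active means calcium signal rise, corrected for plate position, at least 3 library SD high, with starting brightness within 5 such deviations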
HEK293 Ca flux: activity in parental HEK293 cells lacking MrgX1; shares compounds with MrgX1 antagonist; Fluo-4 calcium fluorescence, FDSS; fluorescence ratio F(max-min)/F0 at 10 µM; 4,000 compounds, 2% hits; AID 624111;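 active means duplicate-averaged calcium fluorescence ratio at least three times the standard deviation of buffer wells, a nonspecific response in parental cells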
HEK293 Ca counter: MrgX1 allosteric activator counter-screen hit in parental HEK293 cells | 4,000 compounds, 0.4% hits | parental HEK293 calcium flux, Fluo-4 fluorescence ratio; hits give high values | AID 624114 | fluorescence ratio F(max-min)/F0 at 10 µM | shares compounds with MrgX1 antagonist;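 active means calcium fluorescence ratio, averaged over duplicates, at least 3 SD of the buffer-well ratio, meaning a nonspecific response in receptor-free cells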;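 further: untransfected parental HEK293 lacking MrgX1 used as counterscreen for MrgX1 allosteric activators; fluorescence change taken during the second addition on a kinetic imager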
HEK293 Ca cntr2: activity in parental HEK293 cells lacking MrgX1 receptor; shares compounds with MrgX1 antagonist; Fluo-4 calcium fluorescence (FDSS); hits give high values; fluorescence ratio F(max-min)/F0 at 10 µM; 4,000 compounds, 8.7% hits; AID 624115;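 active means calcium fluorescence ratio at least three times the spread of buffer wells, meaning a non-specific response in parental cells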
An asterisk follows results filed as active; i = inactive; / = not tested or not shown. Compounds with a hit are over-represented: about 4.5% of the library has one in this group of screens.

SMILES | MrgX1 ag | RGS4 inh | RGS4 pot | PHOSPHO1 block | MrgX1 allo act | MrgX1 antagonist | MrgX1 ag reconf | HEK293 Ca flux | HEK293 Ca counter | HEK293 Ca cntr2
O=C(c1ccc([N+](=O)[O-])cc1)N(Cc1ccc(Br)cc1)N1C(=O)CCCC1=O | 70.7* | i | i | 20.4 | i | i | 521.4%* | i | i | 95.8*
CCc1[nH]nc2c1C(c1ccc(Br)s1)C(C#N)=C(N)O2 (stereo not drawn) | 48.4* | / | / | -6.7 | i | i | 146.3%* | i | i | i
Cc1cc(C)c(C(=O)COC(=O)C2CCN(c3ccc(C(F)(F)F)cn3)CC2)cc1C | i | i | i | / | i | i | / | / | / | /
COc1ccc(COC(=O)c2ccc(Br)c(S(=O)(=O)N3CCOCC3)c2)cc1F | i | i | i | / | i | i | / | / | / | /
COC(=O)c1ccc(S(=O)(=O)N2Cc3ccccc3C2)cc1 | i | i | i | -11.8 | i | i | / | / | / | /
Cc1cc(Nc2cc(Cl)cc(Cl)c2)nc(N)n1 | 40* | i | i | 43.0 | i | i | 242.7%* | i | i | i
O=C(COC(=O)c1n[nH]c(=O)c2ccccc12)c1ccccc1 | i | i | i | -10.7 | i | i | / | / | / | /
O=C(CN(c1ccc(F)cc1)S(=O)(=O)c1ccc2c(c1)OCCO2)Nc1cccnc1 | 39.5* | i | i | -28.3 | i | i | i | i | i | i
COc1cccc(NC(=O)CN(C)C(=O)CC2CC3CCC2C3)c1 (stereo not drawn) | i | i | i | / | i | i | / | / | / | /
CCOC(=O)Cn1c(CCC(=O)O)ccc1-c1ccc(F)cc1 | 44.9* | i | i | -10.0 | i | i | 169.6%* | i | i | i
CC1Cc2ccccc2N1C(=O)CCS(=O)(=O)c1ccc2c(c1)NC(=O)CS2 (stereo not drawn) | i | i | i | 54.1 | i | i | / | / | / | /
CCOC(=O)c1c(NC(=O)c2ccccc2C(=O)O)sc2c1CCCC2 | 34.1* | i | i | 19.2 | i | i | 191.8%* | i | i | i
Cc1cc(N2CCCCC2)nc(NCc2ccccc2)n1 | 82.8* | i | i | 37.9 | i | i | 339.8%* | i | i | i
Nc1c(C(=O)c2ccc(Cl)cc2)sc2nsc(SCCN3CCOCC3)c12 | 39.3* | i | i | 63.1* | i | i | i | 0.478* | i | 104*
CCCNC(=S)Nc1ccc(S(N)(=O)=O)cc1 | i | i | i | 31.1 | i | i | / | / | / | /
O=C(OCc1cc2ccccc2[nH]c1=O)c1cccs1 | 38.2* | i | i | 3.6 | i | i | i | i | i | i
CCCCc1nc(SCC(=O)N2CCOCC2)c2c(=O)n(C)c(=O)n(C)c2n1 | i | i | i | 9.4 | i | i | / | / | / | /
CN(C)c1ccc(/C=C(/C(=O)c2ccc(Cl)cc2Cl)n2cncn2)cc1 | 76.9* | i | i | 9.1 | i | i | i | 0.328* | i | i
O=C(Nc1ccc(S(=O)(=O)Nc2nccs2)cc1)c1cccc(N2C(=O)c3ccccc3C2=O)c1 | i | i | i | -3.1 | i | i | / | / | / | /
Cc1ccc(CNC(=O)c2ccc(Cl)c(S(N)(=O)=O)c2)n1C | 70.7* | i | i | 28.3 | i | i | 283.1%* | i | i | i
COc1ccc(CCN(Cc2cccs2)S(=O)(=O)c2ccc(C(=O)O)cc2)cc1OC | i | i | i | 42.9 | i | i | / | / | / | /
CC1CCc2sc(NC(=O)C3CC(Cl)=CCC3C(=O)O)c(C#N)c2C1 (stereo not drawn) | 28.5* | i | i | -25.8 | i | i | i | i | i | i
COc1cc(C=O)ccc1OCCOCCOc1ccc(Cl)cc1 | i | i | i | 41.9 | i | i | / | / | / | /
Cc1cccc(C(=O)NC(=S)NNC(=O)Cc2ccccc2)c1 | 119* | i | i | 38.2 | i | i | 638.0%* | i | i | 137*
COc1ccc(N=C2NC(=O)S/C2=C\c2ccc(N(C)C)cc2)cc1 | 26.5* | i | -7.19* | 15.9 | i | i | 230.3%* | i | i | 56.9*
SMILES | MrgX1 ag | RGS4 inh | RGS4 pot | PHOSPHO1 block | MrgX1 allo act | MrgX1 antagonist | MrgX1 ag reconf | HEK293 Ca flux | HEK293 Ca counter | HEK293 Ca cntr2
CCOC(=O)c1c(CSC(=N)N)n(C)c2cc(Br)c(OC(C)=O)cc12 | 46.5* | i | i | 50.9 | i | i | 188.1%* | i | i | i
CC(C)(C)c1nnc(NC(=O)NS(=O)(=O)c2ccccc2)s1 | i | i | i | 12.2 | i | i | / | / | / | /
O=C(CCSCc1ccccc1Cl)NC1CCCCC1 | i | i | i | -5.3 | i | i | / | / | / | /
O=C1/C(=C/c2ccccc2)Nc2ccccc21 | 128* | i | i | 17.9 | i | i | i | 0.409* | i | 224*
NC(=O)/C(=N\OC(=O)c1ccco1)c1nc(-c2ccc(Br)cc2)cs1 | i | i | i | 19.5 | i | i | / | / | / | /
O=c1[nH][nH]c(-c2ccccc2)c1C=Nc1ccc(OC(F)(F)F)cc1 | 33.3* | i | i | 11.4 | i | i | 183.9%* | i | i | i
COc1ccc(-n2nc(C(=O)NCC(=O)NCc3ccc(F)cc3)c3ccccc3c2=O)cc1 | i | i | i | 51.5 | i | i | / | / | / | /
N=C(N)CCCOc1ccccc1-c1ccccc1 | 27.9* | i | i | 20.8 | i | i | 80.8%* | i | i | i
CC1(C(=O)NC(=S)NNC(=O)c2ccncc2)CCCCC1 | 86.7* | i | i | -8.6 | i | i | 488.6%* | i | i | 101*
COCCCn1c(N)c(-c2nc3ccccc3n2C)c2nc3ccccc3nc21 | 59.6* | i | i | -6.0 | i | i | 249.2%* | i | i | 87.4*
Cn1c(=O)oc2cc(S(=O)(=O)NCCC(=O)N3CCN(c4ccccc4F)CC3)ccc21 | i | i | i | -5.0 | i | i | / | / | / | /
Cc1c(C(=O)Nc2ccncc2)sc2nc(-c3ccc(F)cc3)cn12 | i | i | i | 6.3 | i | i | / | / | / | /
COC(=O)c1cc(C(=O)NCCC(C)C)cc([N+](=O)[O-])c1 | i | i | i | 21.3 | i | i | / | / | / | /

Compound activity as filed in PubChem BioAssay.
